# 14-3-3 Bad inh: disrupts binding of bovine 14-3-3 zeta to phospho-Bad peptide | hit rate 0.71% among 220,000 | P63103 | inhibition, % at 21.7 µM | AID 781 | TR-FRET 14-3-3zeta/Dy647-pBad peptide displacement, 1 h;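 active means inhibition above about 70%, limit read from the data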;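 further: 0% = full 14-3-3 plus peptide FRET controls and 100% = background without 14-3-3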
# Target sequence (P63103 whole entry, looked up): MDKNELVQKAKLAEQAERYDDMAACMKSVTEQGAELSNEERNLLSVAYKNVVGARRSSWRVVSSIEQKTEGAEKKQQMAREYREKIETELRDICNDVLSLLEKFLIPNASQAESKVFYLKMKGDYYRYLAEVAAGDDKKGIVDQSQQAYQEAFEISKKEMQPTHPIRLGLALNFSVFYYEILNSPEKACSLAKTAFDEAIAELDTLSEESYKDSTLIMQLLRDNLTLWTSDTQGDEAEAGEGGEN
# p47phox inh: p47phox (human) inhibition; P14598; p47phox/p22phox peptide binding, fluorescence polarization, 2 h; inhibition, % at 24.7 µM; hit rate 0.53% among 220,000;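 further: 0% = p47phox with labelled peptide and 100% = labelled peptide alone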
# Target sequence (P14598 whole entry, looked up): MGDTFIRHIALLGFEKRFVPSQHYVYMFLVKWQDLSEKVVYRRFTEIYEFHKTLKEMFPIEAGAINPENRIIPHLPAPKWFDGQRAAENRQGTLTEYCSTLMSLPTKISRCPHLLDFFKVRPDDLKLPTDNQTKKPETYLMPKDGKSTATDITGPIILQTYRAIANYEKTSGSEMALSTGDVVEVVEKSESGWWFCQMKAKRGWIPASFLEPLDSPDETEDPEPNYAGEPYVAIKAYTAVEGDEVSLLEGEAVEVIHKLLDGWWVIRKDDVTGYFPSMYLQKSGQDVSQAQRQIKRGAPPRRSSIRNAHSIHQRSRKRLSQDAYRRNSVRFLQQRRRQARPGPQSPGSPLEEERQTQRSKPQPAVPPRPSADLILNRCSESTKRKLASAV
# eIF4E 4G PPI: eIF4E/eIF4G interaction inhibition in translation initiation | P63073+Q04637 | hit rate 0.37% among 220,000 | inhibition, % at 21.7 µM | TR-FRET eIF4E-eIF4GI(517-606) binding, 2 h;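 further: 0% = full FRET control wells and 100% = background wells lacking eIF4GI fragment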
# RBBP9 inhibitor: inhibitors of human serine hydrolase RBBP9; O75884; hit rate 0.2% among 220,000; inhibition, % at 7.94 µM; recombinant RBBP9, FP-Rh probe fluorescence polarization; AID 1515;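 active means inhibition above the campaign mean of all tested compounds plus 3 SD, cut at about 14% in these data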;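 further: plate controls were DMSO wells with RBBP9 for no effect and wells lacking RBBP9 protein for full effect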
#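 System: RBBP9 protein | Quantity: 2.5 µM RBBP9 dispensing solution, before mixing | Reagent: FP-Rh probe, 375 nM dispensing solution | Timing: Enzyme-compound preincubation 30 min, then probe labeling 45 min, 25 °C | Measured by: Fluorescence polarization | Read-out: % inhibition | Replication: One well per compound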
# EBV gp42 block: inhibitors of Epstein-Barr virus glycoprotein 42; Fluorescence polarization binding assay, mP read-out; inhibition, % (tested at 21.74 µM); hit rate 0.42% among 220,000; AID 1085; in the data active means inhibition above about 50%
# WT yeast gro inh: growth inhibition of WT yeast, mitochondrial fusion screen. hit rate 2.1% among 190,000. AID 1362. mitochondrial fusion phenotypic screen, WT strain. inhibition, % at 10 µM; in the data active means inhibition above about 58%; tested in S. cerevisiae
# * marks the source's active call; other numbers are inactive results; . = no result given; [ ] = dose if it differs, or a comment. A selection: hits, their analogues and other compounds. The true share with any hit is near 3.7%.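 How the source made its calls, unless noted: active means inhibition above about 30% (limit read from the data); inactive means the rest.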
SMILES,14-3-3 Bad inh,p47phox inh,eIF4E 4G PPI,RBBP9 inhibitor,EBV gp42 block,WT yeast gro inh
CC1(c2ccccc2)CC(C)(C)N2C(=O)/C(=C3\SC(=S)NC3=O)c3cccc1c32 (configuration not stated),18.3,13.9,27.7,1.1,8.9,61.1*
CCn1c(-c2ccccc2O)n[nH]c1=S,-13.1,32.7*,0.4,0.0,-15.2,3.7
N=C(N)c1ccc(O)cc1,-0.6,-3.7,2.0,-6.1,-14.2,5.0
O=c1c2ccccc2c(C=Nc2cccc(O)c2)c(O)n1-c1ccc2c(c1)OCO2,22.9,-48.3,-17.3,-2.3,50.5*,5.2
CC1=C(O)C(=O)OC1c1c(Cl)cccc1Cl (configuration not stated),-2.5,3.1,-9.9,-8.9,-8.7,.
CC1=NN(c2ccccc2)C(=O)C1N=Nc1ccc(C)cc1 (configuration not stated),0.7,-9.0,1.4,-0.2,-9.3,7.0
CCCCCCCn1c(NC(=O)CC)nc2ccccc21,9.5,-6.6,2.2,-3.7,-25.4,.
O=C(Nc1nnc(Cc2ccccc2)s1)c1ccco1,-15.4,-7.5,-5.1,-6.1,-25.4,-6.0
COc1cc(/C=N/NC(=O)CNc2n[nH]c(=O)[nH]c2=O)ccc1OCc1ccccc1,-6.3,3.7,-5.7,-2.1,-4.9,.
CC(C)NC(=O)c1ccc2c(c1)S(=O)(=O)c1ccccc1C2=O,-5.2,-10.2,-4.0,14.2,-26.3,5.4
CC(=O)OCC(OC(C)=O)C(OC(C)=O)C(OC(C)=O)C(=O)Nc1cccc(C)c1 (configuration not stated),5.2,-11.2,12.9,1.1,-31.1,.
O=C1CCCC2=C1C(c1ccco1)Nc1ccc3ccccc3c12 (configuration not stated),72.5*[fluorescence artefact?],6.5,20.6,-1.4,16.2,-12.0
Nc1nc(NC(=O)CCC(=O)O)nn1-c1ccccc1,-4.6,-13.3,-2.9,-1.6,-5.9,.
COc1ccc(C2C=C(c3ccccc3)Nc3nc(NC(C)=O)nn32)cc1 (configuration not stated),26.3,3.3,14.9,-3.9,57.7*,-3.8
O=C(Nc1ccncc1)c1ccccc1-c1ccccc1,-1.2,-0.4,-3.9,-7.1,7.2,-3.6
CN1CCN(CC(=O)NC2CCCCC2)CC1,71.0*,-1.7,-0.1,-7.2,-14.6,-10.9
CC(=O)Nc1cccc2c1C(=O)N(c1cccc(C)c1)C2=O,-6.6,-0.4,8.7,-1.4,-21.3,1.3
Fc1ccc(NCc2cccnc2)cc1F,23.0,-3.4,-5.4,-1.5,115.3*,6.4
O=C(O)/C=C/C(=O)Nc1ccc(NC(=O)c2ccccc2)c(Cl)c1,96.0*,-12.9,1.9,-3.2,3.8,-6.9
Cc1cccc(C)c1NC(=S)N(Cc1ccccc1)Cc1cccs1,-6.0,-1.4,-0.2,-13.0,0.0,72.6*
COc1ccccc1N1CCN(C(=O)c2ccc3[nH]c4c(c3c2)CCCC4)CC1,-8.2,-3.7,3.6,-7.3,-24.2,38.5
Cn1c(=O)[nH]c(=O)c2c1nc(Br)n2CCSc1ncccn1,4.4,-14.7,8.2,-11.6,-11.1,75.0*
CCNc1nc(NCC)nc(N/N=C(\C)c2ccc(OC)cc2)n1,-2.1,-6.1,-1.1,-4.0,0.8,-3.3
CC(NC(=O)CNC(=S)N(Cc1cccs1)C1CCCC1)c1ccccc1 (configuration not stated),-21.2,-5.4,2.0,-0.8,-5.3,23.5
CC1CCN(CCCCOc2ccccc2[N+](=O)[O-])CC1,84.7*,0.8,7.2,-1.8,-4.5,-2.0
SMILES,14-3-3 Bad inh,p47phox inh,eIF4E 4G PPI,RBBP9 inhibitor,EBV gp42 block,WT yeast gro inh
CN(CCc1nc2ccc(Cl)cc2[nH]1)Cc1nc(CC2CC2)no1,-10.2,2.7,1.5,-10.3,-1.3,1.5
CN(C)C=Nc1ccccc1C1C=NNC1=O (configuration not stated),-1.2,-12.5,-0.1,2.4,-13.8,.
Cc1nnsc1C(=O)N1CCC(CO)(Cc2ccccc2Cl)CC1,3.7,-6.6,-1.8,-4.6,-11.9,.
O=C(NC(=S)NC1CCCc2ccccc21)c1ccco1 (configuration not stated),-7.3,-10.3,0.4,-8.4,6.0,73.2*
Cc1ccc(-c2n[nH]c(=S)n2Cc2ccccc2)cc1,-6.2,-4.5,-0.1,3.0,-18.4,-0.5
O=C(N=Nc1c(O)[nH]c2ccc(Br)cc12)c1cc(-c2cccs2)nc2ccccc12,86.4*,59.8*,12.0,-2.4,-1.5,-9.7
Cc1cc2ncn(/N=C/c3ccc(-c4ccccc4)o3)c2cc1C,-8.6,-0.1,-9.0,-4.2,2.9,-12.0
CCCCC(=O)Nc1ccc(C(=O)Nc2ccc(S(=O)(=O)Nc3nccc(C)n3)cc2)cc1,-8.1,-1.0,-0.6,-3.7,-4.1,-15.2
Cc1cccc(C(C)C)c1NC(=O)C1CN(S(=O)(=O)c2ccccc2)CCN1S(=O)(=O)c1ccccc1 (configuration not stated),0.9,20.9,3.0,-6.7,-7.0,-5.2
COC(=O)c1ccc(Oc2cc(C)nc(-n3nc(C)cc3C)n2)cc1,-4.0,-15.2,-14.6,-1.6,-43.4,70.3*
COc1cccc(-c2cc(C(F)(F)F)n3nc(C(=O)N4CCCCC4c4cccnc4)cc3n2)c1 (configuration not stated),-11.1,-1.8,3.3,5.3,-53.5,26.5
NS(=O)(=O)c1ccc(N/N=C2/CCCCC2C2CCCCC2)c([N+](=O)[O-])c1 (configuration not stated),-1.1,1.6,18.1,-3.4,10.5,95.6*
COc1ccc(S(=O)(=O)C(C#N)c2nc3ccccc3nc2N2CCCCC2)cc1 (configuration not stated),31.8,-8.7,4.4,-6.1,5.5,21.2
O=C(c1ccccc1)c1nnc(-c2ccncc2)o1,-5.1,-4.8,9.0,-7.3,-4.7,71.5*
CC1Cc2ccccc2N1C(=O)CSc1nccc(=O)[nH]1 (configuration not stated),-1.6,6.9,-1.1,-1.8,-4.0,-7.9
O=C(N=Nc1c(O)[nH]c2ccc([N+](=O)[O-])cc12)c1cc(-c2ccccc2Cl)nc2ccccc12,94.3*[fluorescence artefact?],29.4,33.6*,-5.2,72.9*,-1.5
O=C(CCCc1nc2ccccc2s1)NCc1cccnc1,2.2,5.6,-4.0,-14.1,5.8,26.6
O=S(=O)(Nc1nc2ccccc2nc1N1CCN(c2ccccn2)CC1)c1ccc(Cl)cc1,32.9,-5.8,1.3,-0.3,63.8*,5.4
O=C(/C=C/c1ccc2c(c1)OCCO2)c1ccccc1,2.2,-19.2,-4.3,-4.0,-8.5,.
Cc1ccc(S(=O)(=O)NN2C(=O)c3ccccc3NC2c2ccccn2)cc1 (configuration not stated),-6.3,-7.3,0.5,-1.4,-12.5,0.2
CCOC(=O)c1cnc(N)nc1C(F)(F)F,1.2,7.3,-2.0,-2.0,-5.9,7.8
CCCCN=C(NNc1ccc(Br)cc1)C(=O)OCC,-15.0,-2.9,3.2,-2.0,-13.4,64.4*
CCN(CCCNC(=O)CCc1nc(-c2ccc(C)cc2)no1)c1cccc(C)c1,-3.6,0.7,0.9,-0.2,-19.5,64.0*
